In the library only some 4% were active in any assay of this set; here they are far more common.
Exocytosis inh: LAMP-1 surface exposure blockers, TALL-104 cells – cell-based, flow cytometry, MLPCN library, primary screen; inhibition, % at 10 µM; AID 651702, 2012; TALL-104 LAMP-1 surface exposure; cells stimulated with thapsigargin and PMA; actives 0.66% (n = 360,000);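 active = inhibition above about 55%, limit read from the data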
Mdm2-MdmX inh: inhibitors of human Mdm2-MdmX association, primary screen, cell-based, luminescence, split luciferase, SaOS-2, uHTS. Protein Mdm4 (Homo sapiens) + E3 ubiquitin-protein ligase Mdm2 (Homo sapiens), …. inhibition, % at 8 µM. SaOS-2 split-luciferase Mdm2/MdmX complementation. AID 485346, 2010. actives 3% (n = 330,000);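 active = inhibition of at least 50% at 8 µM in the primary screen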
XBP1 UPR activ: activators of adaptive XBP1 UPR arm, primary screen, cell-based, CHO-XBP1 luciferase reporter, luminescence, uHTS; actives 0.33% (n = 330,000); activation, % at 20 µM; AID 463104, 2010; IRE1-XBP1 UPR activation; percent of tunicamycin response, DMSO as zero;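 active = versus positive control, 20 µM dose yields 30% or more activation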;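 also: 100% = tunicamycin at 10 µg/mL and 0% = DMSO only wells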
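incubation = overnight seeding at 37 °C, 6 h compound treatment at 37 °C | assay system = CHO-XBP1 cells stably carrying IRE1-XBP1-driven luciferase reporter | input = 1000 cells per well | detection = luciferase luminescence | dosing = single point, 20 µM final compound, 1% DMSO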
ABHD5-PLIN5 inh: ABHD5-PLIN5 interaction inhibitors, primary screen, cell lysate, split luciferase complementation, luminescence; Split G. princeps luciferase complementation, 4 h; inhibition, % at 4 µM; actives 0.78% (n = 360,000); Perilipin-5 (Homo sapiens) + 1-acylglycerol-3-phosphate O-acyltransferase ABHD5 (Homo …;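 active = inhibition above the mean inhibition across every tested compound plus 3 SD, cut at about 22% in these data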;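 also: 0% = DMSO only wells and the 100% control is not disclosed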
Target sequence (Q00G26 whole entry, looked up): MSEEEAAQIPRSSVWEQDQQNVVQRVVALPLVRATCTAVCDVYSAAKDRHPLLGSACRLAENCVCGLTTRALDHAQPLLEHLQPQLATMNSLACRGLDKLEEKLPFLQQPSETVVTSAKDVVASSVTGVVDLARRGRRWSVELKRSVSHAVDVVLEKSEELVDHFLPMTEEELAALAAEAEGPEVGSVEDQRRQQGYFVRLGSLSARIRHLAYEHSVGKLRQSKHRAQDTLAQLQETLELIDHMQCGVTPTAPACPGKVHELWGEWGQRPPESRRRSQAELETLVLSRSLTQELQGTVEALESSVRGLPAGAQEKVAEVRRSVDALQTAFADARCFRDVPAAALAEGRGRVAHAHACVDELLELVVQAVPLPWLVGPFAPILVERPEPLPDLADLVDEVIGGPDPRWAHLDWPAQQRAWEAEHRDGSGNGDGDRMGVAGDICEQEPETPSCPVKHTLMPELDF
Target sequence (Q8WTS1 whole entry, looked up): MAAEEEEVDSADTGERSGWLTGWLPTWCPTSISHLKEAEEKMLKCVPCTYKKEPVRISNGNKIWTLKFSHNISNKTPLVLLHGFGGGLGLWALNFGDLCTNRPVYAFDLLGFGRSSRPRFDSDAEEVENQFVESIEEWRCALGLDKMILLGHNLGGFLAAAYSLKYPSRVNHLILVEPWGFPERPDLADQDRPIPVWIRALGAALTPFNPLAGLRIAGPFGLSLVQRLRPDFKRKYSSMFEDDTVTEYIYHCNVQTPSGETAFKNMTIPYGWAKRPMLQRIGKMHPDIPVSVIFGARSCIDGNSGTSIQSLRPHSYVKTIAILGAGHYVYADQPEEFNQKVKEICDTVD
UPR CHOP act: activators of apoptotic CHOP UPR arm, primary screen, cell-based, CHO-CHOP luciferase reporter, luminescence, uHTS; UPR activation; percent of tunicamycin response over DMSO baseline; activation, % at 10 µM; actives 0.34% (n = 330,000); AID 449763, 2010;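 active = at 10 µM dose, activation of 40% or more, normalized to positive control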;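 also: 100% = tunicamycin at 10 µg/mL and 0% = DMSO alone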
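assay system = CHO CHOP reporter cells | amount = 500 CHO-CHOP cells per well | buffer or medium = F12 with 10% FBS | incubation = 16-18 h cell attachment, then 6 h compound exposure, 37 °C | detection = luminescence read with Steady-Glo | read-out = percent activation relative to tunicamycin control | controls = tunicamycin high control, DMSO low control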
Exocytosis CP01: inhibitors of lytic granule exocytosis, confirmation, TALL-104 cells, flow cytometry, Cherry Pick01. inhibition, % at 10 µM. shares compounds with Exocytosis inh. LAMP-1 externalization; stimulated with PMA plus thapsigargin. actives 11% (n = 1,500); in the data active = inhibition above about 60%;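 also: 0% = stimulated vehicle wells and 100% = unstimulated wells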
Numbers without * were called inactive; · = no result given.

SMILES	Exocytosis inh	Mdm2-MdmX inh	XBP1 UPR activ	ABHD5-PLIN5 inh	UPR CHOP act	Exocytosis CP01
CCN(CC)CCNc1nc(-c2ccc(OC)cc2)c(-c2ccc(OC)cc2)s1	66*	24	0	11	3	-2
CCOC(=O)C(=O)N=Nc1c(O)[nH]c2ccccc12	0	-24	-1	6	-1	·
CCN1C(c2ccccc2)C(C)C(=O)C(C)C1c1ccccc1 (configuration not stated)	58*	12	-5	-6	2	-2
C=CCn1c(SCn2nnc3ccccc3c2=O)nc2scc(-c3cccs3)c2c1=O	-1	13	1	3	0	·
CCCC(=O)OC/C(O)=C(\C#N)c1nc2ccccc2[nH]1	3	35	-2	1	-2	·
COc1cc(SC)ccc1C(=O)NCCc1c[nH]c2ccccc12	62*	-38	-3	0	4	-4
COc1ccc(Br)cc1/C=N/NC(=O)c1cc(OC)c(OC)c(OC)c1	-1	-9	-4	-3	3	·
CCCCN(C)c1c(C)nc2ccc(C(=O)NCc3ccc4c(c3)OCO4)cn12	60*	·	·	-1	·	-12
O=C(CCN1C(=O)/C(=C/c2ccccc2)SC1=S)NCCCN1CCOCC1	-3	-11	-4	-7	2	·
CCCCc1c(-c2ccc(OC)cc2)ncn1CCc1ccccc1OC	82*	·	·	-2	·	27
CC(Sc1nnc(-c2cccs2)n1-c1ccccc1)C(=O)NCc1ccco1 (configuration not stated)	-3	27	-2	5	-2	·
O=C(Nc1cc(C(F)(F)F)ccc1Cl)C(Sc1ccccn1)c1ccccc1 (configuration not stated)	104*	15	-1	-11	0	-14
O=C(CSc1nc2ccccc2s1)N1c2ccccc2Sc2ccccc21	62*	5	1	2	3	2
CCCCCC/C=C/c1ccc(OC)c([C@H]2[C@H]3C=CC[C@@H](C)[C@@H]3C(=O)N2Cc2ccccc2)c1	67*	35	-1	-4	-1	-3
COc1ccc(C(=O)O)cc1S(=O)(=O)Nc1ccc2cn[nH]c2c1	-2	13	-1	-3	0	·
CCC1C(=O)C(CC)C(c2ccccc2)NC1c1ccccc1 (configuration not stated)	61*	31	-3	-29	-2	-5
Cc1ccccc1NC(=O)COC(=O)/C=C/c1cn(-c2ccccc2)nc1-c1cccnc1	-3	-6	-3	4	0	·
CCCOc1ccc(-c2nc(N3CCN(CC)CC3)c3ccccc3n2)cc1	82*	36	7	11	2	-10
O=C(CN1CCOCC1)Nc1ccc(Cl)cn1	-1	15	-2	4	2	·
COc1ccc(CCNCc2ccc(OCc3ccccc3)cc2)cc1	85*	-4	7	5	4	57
Cc1cc(SCC(=O)NC2CCCCC2)nc2ccccc12	98*	3	-4	9	0	-14
CCCCn1c(-c2nonc2NC(=O)c2ccccc2Cl)nc2ccccc21	77*	·	·	-3	·	-14
CC(C)c1c(C(=O)N/N=C/c2ccc(Cl)cc2Cl)nnn1-c1nonc1N	5	16	3	15	-1	·
O=C(O)CCCCCCCCCCCNC(=O)NC12CC3CC(CC(C3)C1)C2	80*	-10	0	8	3	-3
Cc1nn2c(N3CCOCC3)cc(C(C)(C)C)nc2c1-c1ccccc1	-1	24	-4	-3	1	·
SMILES	Exocytosis inh	Mdm2-MdmX inh	XBP1 UPR activ	ABHD5-PLIN5 inh	UPR CHOP act	Exocytosis CP01
O=C1OC2(c3ccccc31)c1cc(I)c(O)c(I)c1Oc1c2cc(I)c(O)c1I	·	16	-4	·	-4	·
OC(c1ccccc1)(c1ccc(F)cc1)C(c1ccccc1)N1CCOCC1 (configuration not stated)	98*	39	-6	-14	-1	10
O=C(COc1ccccc1)NCc1ccccc1	-1	0	-3	12	0	·
COc1ccc(N(CC(=O)NCCOc2ccccc2)S(=O)(=O)c2ccc(C)cc2)cc1	78*	10	-6	-2	-1	-12
CCC(=O)c1ccccc1OCCCN1CCC(Cc2ccccc2)CC1	65*	24	-3	9	1	-8
CCOC(=O)N1CCN(C(=O)CSc2ccc3nnc(-c4cccnc4)n3n2)CC1	87*	11	0	2	4	-13
O=C(COC(=O)[C@@H]1CC(O)CN1S(=O)(=O)c1ccc([N+](=O)[O-])cc1)NC12CC3CC(CC(C3)C1)C2 (some centres not stated)	3	-4	-4	3	1	·
CCN(CC)C(=O)N1CCc2ccccc2C1CN1C(=O)c2ccccc2C1=O (configuration not stated)	4	3	0	1	1	·
COc1ccc(Cl)cc1N/C(N)=N/c1nc(C)cc(=O)[nH]1	2	6	-1	4	-2	·
CC(NC(=O)CSc1nc2c(c(C(F)(F)F)n1)CCc1ccccc1-2)c1ccccc1 (configuration not stated)	59*	12	-5	8	-2	-3
CN(C(=O)c1ccc(OC2CCN(S(=O)(=O)N(C)C)CC2)cc1)C1CCCCC1	64*	-33	3	-2	1	-1
CC(Sc1nc2cc([N+](=O)[O-])ccc2n1-c1ccc(F)cc1)C(=O)NCc1ccc2c(c1)OCO2 (configuration not stated)	88*	45	0	11	0	-5
CN(C)CCNC(=O)c1cccc2nc3c(ccc4ccccc43)nc12	62*	·	·	18	·	43
COC(=O)c1nc2n(n1)C(c1ccccc1OC)C1=C(CCCC1=O)N2 (configuration not stated)	-2	-17	0	-5	-1	·
Fc1ccccc1N1CCN(c2ncnc3nc[nH]c23)CC1	-2	26	-2	-1	0	·
C[C@@H](C(=O)Nc1nc(-c2ccccn2)cs1)N1C(=O)C2CCCCC2C1=O (some centres not stated)	3	10	-4	-20	0	·
CN(C)S(=O)(=O)c1cccc(NC(=O)c2ccc(COc3ccccc3)cc2)c1	58*	22	-1	-3	5	10
CN(C)c1ccc(C(C(=O)NCC2CCCO2)N(Cc2ccccc2)C(=O)c2snc(C(N)=O)c2N)cc1 (configuration not stated)	0	26	-5	4	4	·
CCc1cc2cc(C)ccc2nc1SCC(=O)Nc1cc(C)on1	0	26	-2	-1	1	·
COc1ccc(/C=C/c2c(-c3ccc(OC)cc3)oc3ccc(-c4ccc(OC)cc4)cc23)cc1	-4	-3	0	-4	-2	·
Cc1[nH]n(-c2ccccc2)c(=S)c1C=Nc1ccc([N+](=O)[O-])cc1	7	·	·	-15	·	·
